MT stabilize HCS: microtubule stabilizers in HeLa cells; actives 0.83% (n = 200,000); AID 2205; % tubulin-high responders, % at 10 µM; HeLa tubulin immunostaining HCS, 24 h; share of cells brighter than vehicle mean+2SD;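 active = plate Z-score above 3 for both tubulin-high and condensed-nucleus cell shares, with cell loss under 80%, at 10 µM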;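 also: anti alpha tubulin signal scored within the nucleus-defined area of each cell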
b-catenin transl: beta-catenin nuclear translocation modulation; actives 0.3% (n = 190,000); AID 1665; HeLa beta-catenin nuclear translocation, immunofluorescence imaging; nuclear translocation activity, % at 5 µM;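 active = nuclear translocation activity above 50% at 5 µM, with a well cell count of 50 or more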;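 also: per-cell ratio of nuclear to cytoplasmic median beta-catenin stain intensity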
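Assay system: human HeLa cells, native beta-catenin; doses: 5 µM primary, 0.02–20 µM confirmation; incubation: compound treatment 24 h, 37°C, 5% CO2; technique: fluorescence imaging of beta-catenin antibody stain plus DAPI; measure: % activation, nuclear-to-cytoplasmic median beta-catenin signal ratio per cell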
Dynein transport: dynein cargo transport inhibition; 3617.4 mouse cells, GR-EGFP nuclear translocation imaging; test concentration mostly 20 µM; stimulated with dexamethasone, 1 µM; stronger effect = lower value; z-score, hits read low; actives 0.47% (n = 220,000); AID 1381;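 active = plate z-score of nuclear minus cytoplasmic receptor signal below a set negative limit, without overly bright fluorescence or cell loss, cut at about -3.5 in these data, passing the limit was not always enough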;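 also: z-score of nuclear minus cytoplasmic ring GR-EGFP intensity difference per well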
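Also added – dexamethasone, 1.0 µM final · Buffer or medium – tet-free, stripped-serum medium · Schedule – induction 48 h, compound 1 h, agonist 30 min · Detection – formaldehyde fixation, Hoechst nuclear stain, 10x automated fluorescence imaging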
L major viab: Leishmania major promastigote growth inhibition. inhibition, % at 10 µM. actives 9% (n = 200,000). Leishmania major promastigotes, resazurin fluorescence viability; in the data active = inhibition above about 50%;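 also: promastigotes grown with compound for 44 hours at 28 °C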
HSV replic up: increases HSV replication in cells. maximum fold increase. HSV replication augmentation in cells, fold increase. actives 0.005% (n = 220,000); in the data active = maximum fold increase above about 1.5; tested in PC3 cells
Each line names hits and unclear results; the compound was inactive in the other large screens. Compounds with a hit are over-represented: about 8.9% of the library has one in this group of screens.

Cc1ccc(C)c(S(=O)(=O)c2c(N)n(/N=C/c3ccco3)c3nc4ccccc4nc23)c1	L major viab 94
CN1/C(=C/C2CC(=O)N(c3cccc4ccccc34)C2=O)C(C)(C)c2ccccc21 (centres undefined)	none (no result: b-catenin transl)
O=C(C1CC1(c1ccccc1)c1ccccc1)N1CCOCC1 (centres undefined)	none
Cn1cc(CN2CCCC(CO)(Cc3cccc(Cl)c3)C2)cn1 (centres undefined)	L major viab 81
O=C1c2ccccc2NC(c2ccc(Cl)cc2Cl)N1O (centres undefined)	L major viab 70.0, HSV replic up inconclusive
Cc1ccc(C(=O)NCCSC2CCCCC2)cc1S(=O)(=O)Nc1ccccc1	L major viab 97
CCCSc1nc2c(cnn2-c2ccccc2)c(=O)[nH]1	none
CCOC(=O)C1CCN(CCC(=O)Nc2ccc(C)cc2)CC1	L major viab 56
NNc1nc2c(-c3ccc(F)cc3)nnn2c2ccccc12	L major viab 97
CCCCn1c(/C=C/c2ccco2)nc2ccccc21	L major viab 63
Cc1cc(O)ccc1NC(=O)CCN1C(=O)c2ccc([N+](=O)[O-])cc2C1=O	L major viab 70.0
O=C1c2ccccc2NC(c2ccc(Cl)cc2Cl)N1Cc1ccccc1 (centres undefined)	L major viab 82.1 (no result: b-catenin transl)
Cc1nn(C)cc1CNC(=O)c1ccccc1Br	none
O=C(NNS(=O)(=O)c1ccc(Br)cc1)c1cccs1	none
Cc1cccc(NC(=O)c2oc(=O)c3ccccc3c2-c2ccccc2)c1C	L major viab 79.6
Clc1ccc(C2NCCc3sccc32)cc1 (centres undefined)	none
CCOC(=O)c1ccc(-n2c(C)nc3ccccc3c2=O)cc1	none
CC(=O)C1=C(C)NC(SCSc2ccccc2)=C(C#N)C1c1cccnc1 (centres undefined)	L major viab 99.9
Cc1cc(NC(=S)Nc2ccccc2)ccc1Br	L major viab 97
COc1ccc(N=C2SC(C(=O)N3CCN(c4ccc([N+](=O)[O-])cc4)CC3)CC(=O)N2C)cc1 (centres undefined)	L major viab 52
CCOC(=O)C(=CN=C(N)Nc1nc2ccccc2o1)C(=O)OCC	L major viab 56
Cc1cc(-n2c(C)cc(C(=O)CN3C(=O)NC4(CCCCCC4)C3=O)c2C)no1	L major viab 100
CN(C)CCCN(C(=O)/C=C/c1cccs1)c1nc2ccc(F)cc2s1	none
Cc1cc(C)c2c(=O)[nH]c(SCC(=O)Nc3ccc(N(C)C)cc3)nc2n1	none
COC(=O)C1CCN(Cc2ccc(C)cc2)CC1	L major viab 91
O=c1cc(CSc2ccccc2)nc(-c2ccccc2)[nH]1	none
Nc1ncccc1OCc1ccc(Cl)c(Cl)c1	none (no result: MT stabilize HCS, L major viab)
Cc1ccc(CN2C3=NCCCN3c3ccccc32)cc1	none
COCC(=O)Nc1nc2ccc(C)cc2s1	none (no result: b-catenin transl)
Cc1onc(-c2c(F)cccc2Cl)c1C(=O)N1CCc2ccccc2C1	L major viab 100
C/C(=N\NC(=O)C(=O)Nc1cccc(Cl)c1C)c1ccncc1	L major viab 69
COc1cc(OC)cc(-c2n[nH]c(=S)n2-c2cc(OC)ccc2OC)c1	L major viab 100
COc1cccc(-c2cc(=O)c3cc(NC(=O)c4ccc(Cl)cc4)ccc3[nH]2)c1	MT stabilize HCS 25.7
COc1ccc(S(=O)(=O)N2CCCCC2)cc1NC(=S)Nc1cccc(Cl)c1C	none
CC(NC(=S)Nc1ccccc1Cl)C(c1cccs1)N1CCCC1 (centres undefined)	L major viab 84 (no result: b-catenin transl)
O=C(Nc1ccccc1)C1=C[C@@H](c2ccc(Br)cc2)C[C@@H](OCc2ccc(CO)cc2)O1	L major viab 56
Fc1ccc(C2CC(c3cccs3)=NN2C(=S)Nc2ccccc2)cc1 (centres undefined)	L major viab 53
COc1ccc(NC(=O)COC(=O)c2ccc(Br)o2)cc1OC	none (no result: HSV replic up)
O=C(CN1CCCc2ccccc21)N/N=C/c1ccccc1O	L major viab 99
COc1ccc(C)cc1N1C(=N)/C(=C2/Nc3ccccc3S2)C(c2ccccc2)C1=O (centres undefined)	Dynein transport -3.6, L major viab 100
NC(=O)c1cc2ccccc2oc1=NCc1ccccc1	none
COc1cc(NC(=O)CN(c2ccc(C)cc2)S(=O)(=O)c2c(C)nn(C)c2C)cc(OC)c1	none
Cc1ccccc1CC1(CO)CCCN(Cc2ccn[nH]2)C1 (centres undefined)	none
O=C(Nc1nnc(C2CC2)s1)C1Cc2ccccc2CN1S(=O)(=O)c1ccccc1F (centres undefined)	L major viab 100 (no result: HSV replic up)
CC(C)N1CCC(N2CCN(Cc3ccc(-c4ccc(Cl)cc4)o3)CC2CCO)CC1 (centres undefined)	L major viab 88
Oc1ccccc1-c1nc(N2CCN(Cc3ccccc3)CC2)c2ccccc2n1	none
CCN(CC)S(=O)(=O)c1ccc(Cl)c(C(=O)Nc2ccc(Cl)cc2[N+](=O)[O-])c1	L major viab 85.0 (no result: b-catenin transl)
COC(=O)c1cc(OC)c(OC)cc1NCC(=O)Nc1cccc(C(F)(F)F)c1	L major viab 74
COc1ccccc1NC(=O)CN(c1ccc(C23CC4CC(CC(C4)C2)C3)cc1)S(C)(=O)=O	L major viab 79
COc1ccc(Cc2noc(CN3CCC(c4ccncc4)CC3)n2)cc1OC	none
OC(COCCC12CC3CC(CC(C3)C1)C2)CN1CCCC1 (centres undefined)	L major viab 91
Cc1cc(NC(=O)CSc2ccc(Cl)cc2)no1	none (no result: b-catenin transl)
Cc1cccc(N2CCN(C(=O)c3ccc(CNc4c(N5CCC(C)CC5)c(=O)c4=O)cc3)CC2)c1C	none
CN(C)CCCn1c(SCC(=O)Nc2sc3c(c2C#N)CCCC3)nnc1-c1ccncc1	none
COc1ccc2nc(Nc3nc4cc5c(cc4s3)OCO5)sc2c1	L major viab 55
COc1cc(NC(=O)c2ccccn2)cc(OC)c1OC	none
Nc1cc(Br)c(N)c(Br)c1	none
CCOc1ccccc1C(=O)Nc1cccc(-c2ccc3nncn3n2)c1	none
CCOC(=O)N1CCc2c(sc(NC(C)=O)c2C(N)=O)C1	none (no result: b-catenin transl)
Cc1ccc(C)c(N2CCN(c3ccc(N4C(=O)COCC4=O)cc3[N+](=O)[O-])CC2)c1	none
CCNc1nc(N)nc(Oc2ccc(OCCOc3ccc(Cl)cc3Cl)nn2)n1	L major viab 98.2
O=C(Nc1ccc(Cl)cc1)N1CCCN(Cc2ccc(F)cc2)C1	L major viab 92.3 (no result: b-catenin transl)
O=C1CC(c2ccc(F)cc2)CC2=C1C=Nc1ccccc1N2 (centres undefined)	none
CCc1ccc(-c2csc(NC(=O)C3CC(=O)N(c4ccc5c(c4)OCCO5)C3)n2)cc1 (centres undefined)	L major viab 98 (no result: b-catenin transl)

Screening data as filed in PubChem BioAssay.
